Measured values: article PMC5586103 (Bioorganic & medicinal chemistry letters, 2015)

Tests used:
[1] = test system: normal human fibroblasts (NHFB); experiment: SRB cytotoxicity assay in normal human fibroblasts; type: cell-based; settings: Fibroblast, read-out: EC50 NHFB
NSCLC cell line H460 = experiment: SRB cytotoxicity assay in NSCLC cell line H460; type: cell-based; settings: for cytoselective anti-cancer effects in H460 and H460TaxR cells (in words): single concentration 10 µM, SRB, H460 and H460TaxR versus NHFB
In short: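 Sulforhodamine B (SRB) viability assay in H460 cells, run alongside drug-resistant H460TaxR and normal human fibroblasts (NHFB). The initial screen used a single test-compound concentration of 10 µM. DMSO served as the negative control, and viability in DMSO was set to 100%. Selected compounds were also tested across a range of doses in H460 and H460TaxR to give dose-dependent cytotoxicity.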

[2] = high throughput aqueous solubility assay; type: physicochemical; settings: for aqueous solubility (in words): comparison within libraries

Row | Compound | EC50 [1] [µM] | cytoselective anti-cancer effects in H460 and H460TaxR cells (in words) (NSCLC cell line H460) | anti-cancer activity (in words) (NSCLC cell line H460; H460 and H460TaxR) | other results
1 | O=C1N=C(Nc2ccccc2)S/C1=C/c1ccc(N2CCOCC2)cc1 [Compound 3] | > 100 |  |  | 
2 | CCN(CC)c1ccc(/C=C2/SC(N(c3ccccc3)c3ccccc3)=NC2=O)cc1 [Compound 27] | > 100 |  |  | 
3 | CCN(CC)c1ccc(/C=C2/SC(Nc3ccccc3)=NC2=O)cc1 [Compound 2] | > 100 | good cytoselective anti-cancer effects |  | 
4 | Cc1ccccc1/N=C1\NC(=O)/C(=C\c2ccc(N(C)C)cc2)S1 [Compound 21] |  | good cytoselective anti-cancer effects |  | 
5 | O=C1N=C(Nc2ccccc2)S/C1=C/c1ccc(N2CCNCC2)cc1 [Compound 5] | > 100 |  | reduced anticancer activity | aqueous solubility (in words) [2]: largest improvement in aqueous solubility
6 | CN(C)c1ccc(/C=C2/SC(N(c3ccccc3)c3ccccc3)=NC2=O)cc1 [Compound 26] | > 100 |  |  | 
7 | CN(C)c1ccc(/C=C2/SC(=Nc3ccccc3Cl)NC2=O)cc1 [Compound 11] |  | good cytoselective anti-cancer effects |  | 
8 | O=C1N=C(Nc2ccc(O)cc2)S/C1=C/c1ccc(N2CCNCC2)cc1 [Compound 10] |  |  | reduced anticancer activity | aqueous solubility (in words) [2]: largest improvement in aqueous solubility
9 | CN(C1=NC(=O)/C(=C\c2ccc(N3CCOCC3)cc2)S1)c1ccccc1 [Compound 33] | > 100 |  | weak anti-cancer effects | aqueous solubility (in words) [2]: significantly better
10 | CCN(CC)c1ccc(/C=C2/SC(Nc3ccccc3C)=NC2=O)cc1 [Compound 22] |  | good cytoselective anti-cancer effects |  | 
11 | CCN(CC)c1ccc(/C=C2/SC(Nc3ccccc3Cl)=NC2=O)cc1 [Compound 12] |  | good cytoselective anti-cancer effects |  | 
12 | CN1CCN(c2ccc(/C=C3/SC(N(C)c4ccccc4)=NC3=O)cc2)CC1 [Compound 34] |  |  | weak anti-cancer effects | 
13 | CN1CCN(c2ccc(/C=C3/SC(Nc4ccccc4)=NC3=O)cc2)CC1 [Compound 4] |  | good cytoselective anti-cancer effects |  | 
14 | CCN(CC)c1ccc(/C=C2/SC(N(C)c3ccccc3)=NC2=O)cc1 [Compound 32] | > 100 | potent cytoselective anti-cancer activity |  | aqueous solubility (in words) [2]: did not improve solubility
15 | CN(C1=NC(=O)/C(=C\c2ccc(N3CCNCC3)cc2)S1)c1ccccc1 [Compound 35] |  |  | weak anti-cancer effects | 
16 | Cc1ccccc1NC1=NC(=O)/C(=C\c2ccc(N3CCNCC3)cc2)S1 [Compound 25] |  |  | reduced anticancer activity | aqueous solubility (in words) [2]: largest improvement in aqueous solubility
17 | CN(C)c1ccc(/C=C2/SC(N(C)c3ccccc3)=NC2=O)cc1 [Compound 31] |  | potent cytoselective anti-cancer activity |  | improvement in aqueous solubility ([2]; compared to compound 1): 5 fold; improvement in anti-cancer activity (EC50) (NSCLC cell line H460; H460 and H460TaxR, compared to compound 1): 10 fold
18 | CN(C)c1ccc(/C=C2/SC(=Nc3ccccc3)NC2=O)cc1 [Compound 1] | > 100 | good cytoselective anti-cancer effects |  | 
